Results from different studies.
ENO1: ENO1 (Candida albicans, UniProt P30575)
Sialidase-3: Sialidase-3 (Homo sapiens, UniProt Q9UQ49)
Oprm1: Mu-type opioid receptor (Oprm1, Rattus norvegicus, UniProt P33535)
Prolyl endopeptidase: Prolyl endopeptidase (Mus musculus, UniProt Q9QUR6)

O=Nc1c(O)[nH]c(=O)[nH]c1=O  IC50 (ENO1; enzyme activity, inhibitor, absorbance): > 50 µM
CCCCNC(=O)N[C@H]1[C@H]([C@H](O)[C@H](O)CO)OC(C(=O)O)=C[C@@H]1O  IC50 (Sialidase-3; enzyme activity, inhibitor): > 500 µM
COc1cc2c(cc1OC)CN(CCc1ccc(NC(=O)c3cccc4c(=O)c5cccc(OC)c5[nH]c34)cc1)CC2  Ki (D(4) dopamine receptor (DRD4, Homo sapiens, UniProt P21917); cell-free assay): > 10 µM
CC(C)(C)CC(=O)N[C@H]1[C@H]([C@H](O)[C@H](O)CO)OC(C(=O)O)=C[C@@H]1O  IC50 (Sialidase-3; enzyme activity, inhibitor): > 500 µM
C/C=C1/CN2CC[C@]34C(=C(C(=O)OC)[C@H]1C[C@H]23)Nc1ccc(I)cc14  Ki (Oprm1; ligand displacement, radioligand; cell membranes): 0.388 µM
COc1c2c(cc3c1-c1c(cc4c(c1OC)OCO4)C[C@H](C)[C@H](C)C3)OCO2  IC50 (Prolyl endopeptidase; enzyme activity, inhibitor, fluorescence): > 100 µM
C/C=C1/CN2CC[C@]34C(=C(C(=O)OC)[C@H]1C[C@H]23)Nc1ccc(Br)cc14  Ki (Oprm1; ligand displacement, radioligand; cell membranes): 0.658 µM
CN1C(=O)CN=C(c2ccccc2F)c2cc([N+](=O)[O-])ccc21  IC50 (Aldo-keto reductase family 1 member C2 (AKR1C2, Homo sapiens, UniProt P52895); enzyme activity, inhibitor): 1.6 µM
C=CCc1ccc(O)c(-c2cc(CC=C)ccc2O)c1  IC50 (Prolyl endopeptidase; enzyme activity, inhibitor, fluorescence): > 100 µM
O=C1CCCN1CP(=O)(O)O  IC50 (ENO1; enzyme activity, inhibitor, absorbance): > 50 µM
